In ChEMBL document CHEMBL3734708, “Synthesis, cytotoxicity and antiviral evaluation of new series of imidazo[4,5-g]quinoline and pyrido[2,3-g]quinoxalinone derivatives” (Eur J Med Chem, 2015):

Legend:
[1] = system: Mammalian orthoreovirus 1; test: Antiviral activity against Reovirus 1 ATCC VR- 214 infected in BHK21 cells assessed as protection against virus-induced cytopathic effect after 3 or 4 days by MTT assay; format: functional, cell-based; details: Mammalian orthoreovirus 1, ATCC VR- 214, BHK-21
Method in brief: (§1)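 BHK-21 (YFV, Reo-1) or MDBK (BVDV) cells seeded at 5 × 10^4 or 3 × 10^4 cells/well and grown overnight to confluence. Monolayers infected at m.o.i. 0.01 in maintenance medium (MEM-Earle, 0.5% inactivated FBS). Serial compound dilutions added 2 h after infection; 37 °C for 3-4 days. Viability read by MTT. EC50 by linear regression versus untreated controls; mean of three determinations.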

[2] = system: Vesicular stomatitis virus; test: Antiviral activity against VSV Indiana ATCC VR-158 infected in african green monkey Vero-76 cells after 2 days by plaque reduction assay; format: functional, organism-based; details: Indiana ATCC VR-158, Vero 76, 48 h
[3] = system: Yellow fever virus; test: Antiviral activity against YFV 17-D vaccine (Stamaril Pasteur J07B01) infected in BHK21 cells assessed as protection against virus-induced cytopathic effect after 3 or 4 days by MTT assay; format: functional, organism-based; details: BHK-21; method in brief: as §1
[4] = system: Human poliovirus 1 strain Sabin; test: Antiviral activity against Human poliovirus 1 strain Sabin 1 virus infected in african green monkey Vero-76 cells after 2 days by plaque reduction assay; format: functional, organism-based; details: Enterovirus C, 1, Vero 76, 48 h
[5] = system: Vaccinia virus; test: Antiviral activity against VV Elstree ATCC VR-1549 infected in african green monkey Vero-76 cells after 3 days by plaque reduction assay; format: functional, organism-based; details: Orthopoxvirus vaccinia, Elstree ATCC VR-1549, Vero 76, 72 h
[6] = Cytotoxicity against MDBK cells assessed as reduction in cell viability after 72 hrs by MTT assay; format: cell-based, Bos taurus; details: cattle
Method in brief: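 MDBK cells seeded at 6 × 10^5 cells/mL in MEM-E with L-glutamine, 1 mM sodium pyruvate, kanamycin and 10% horse serum. Mock-infected cultures held with serial compound dilutions at 37 °C, 5% CO2. MTT viability read after 72 h. 50% cytotoxic concentration from linear regression as % of untreated controls. Three independent determinations.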

[7] = system: Respiratory syncytial virus; test: Antiviral activity against RSVA2 ATCC VR-1540 infected in african green monkey Vero-76 cells after 5 days by plaque reduction assay; format: functional, organism-based; details: human respiratory syncytial virus, A2 ATCC VR-1540, Vero 76, 120 h
[8] = Cytotoxicity against BHK21 cells assessed as reduction in cell viability after 72 hrs by MTT assay; format: cell-based, Mesocricetus auratus, BHK-21; details: hamster
Method in brief: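 BHK cells seeded at 1 × 10^6 cells/mL in MEM-E with L-glutamine, 1 mM sodium pyruvate, kanamycin and 10% FBS. Mock-infected cells exposed to serial dilutions of compound at 37 °C, 5% CO2, run in parallel with the antiviral assays. Viability by MTT at 72 h. CC50 by linear regression vs untreated controls. Mean of three independent determinations.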

[9] = system: Human immunodeficiency virus 1; test: Antiviral activity against HIV-1 3B infected in human MT4 cells assessed as protection against virus-induced cytopathic effect after 4 days by MTT assay; format: functional, organism-based; details: Human immunodeficiency virus 1, 3B, MT4, 96 h
Method in brief: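 MT-4 cells (1 × 10^4/well in RPMI) with or without serial compound dilutions, infected with HIV-1 at 100 CCID50 (m.o.i. 0.01). After 4 days at 37 °C, protection from cytopathogenicity read by MTT. EC50 by linear regression versus untreated controls; mean of three independent determinations.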

[10] = system: Human alphaherpesvirus 1; test: Antiviral activity against HSV-1 KOS ATCC VR- 1493 infected in african green monkey Vero-76 cells after 3 days by plaque reduction assay; format: functional, organism-based; details: Human alphaherpesvirus 1, KOS ATCC VR1493, Vero 76, 72 h
[11] = Cytotoxicity against human MT4 cells assessed as reduction in cell proliferation after 96 hrs by MTT assay; format: cell-based
Method in brief: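 MT-4 cells in exponential growth seeded at 1 × 10^5 cells/mL in RPMI-1640 with 10% FBS and penicillin/streptomycin. Cultured with serial compound dilutions at 37 °C, 5% CO2. MTT viability after 96 h. CC50 by linear regression against untreated controls. Mean of three independent determinations.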

[12] = Cytotoxicity against african green monkey Vero 76 cells assessed as reduction in cell viability after 48 to 96 hrs by MTT assay; format: cell-based; details: chlorocebus sabaeus
Method in brief: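 Vero-76 cells plated at 4 × 10^5 cells/mL in D-MEM with L-glutamine, kanamycin and 10% FBS. Incubated with serial dilutions of test compounds at 37 °C, 5% CO2 for 48-96 h. Viability by MTT. CC50 by linear regression relative to untreated cells. Mean of three independent runs.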

[13] = system: Bovine viral diarrhea virus 1; test: Antiviral activity against BVDV NADL ATCC VR-534 infected in MDBK cells assessed as protection against virus-induced cytopathic effect after 3 or 4 days by MTT assay; format: functional, organism-based; details: Bovine viral diarrhea virus isolates and strains, NADL ATCC VR-534, MDBK; method in brief: as §1
[14] = system: Coxsackievirus B5; test: Antiviral activity against CVB-5 virus Faulkner ATCC VR-185 infected in african green monkey Vero-76 cells after 3 days by plaque reduction assay; format: functional, organism-based; details: Enterovirus B, Faulkner ATCC VR-185, Vero 76, 72 h

COc1nc2cc3cccnc3c(Cl)c2nc1C(C)C
> 100 µM: EC50 [1] | EC50 [2] | EC50 [3] | EC50 [4] | EC50 [5] | CC50 at 72 h [6] | EC50 [7] | CC50 at 72 h [8] | EC50 [9] | EC50 [10] | CC50 at 96 h [11] | CC50 [12] | EC50 [13] | EC50 [14]

Cn1c(=O)c(-c2cccs2)nc2c(Cl)c3ncccc3cc21
2 µM: EC50 [13]
> 100 µM: EC50 [1] | EC50 [2] | EC50 [3] | EC50 [4] | EC50 [5] | CC50 at 72 h [6] | EC50 [7] | CC50 at 72 h [8] | EC50 [9] | EC50 [10] | CC50 at 96 h [11] | CC50 [12] | EC50 [14]

COc1nc2cc3cccnc3c(Cl)c2nc1-c1ccccc1
4 µM: EC50 [13]
> 100 µM: EC50 [2] | EC50 [3] | EC50 [5] | CC50 at 72 h [6] | CC50 at 72 h [8] | EC50 [9] | EC50 [10] | CC50 at 96 h [11] | CC50 [12] | EC50 [14]
73 µM: EC50 [4]
9 µM: EC50 [7]
21 µM: EC50 [1]

Cn1c(=O)c(-c2ccccc2)nc2c(Cl)c3ncccc3cc21
> 100 µM: EC50 [1] | EC50 [2] | EC50 [3] | EC50 [5] | CC50 at 72 h [6] | EC50 [7] | CC50 at 72 h [8] | EC50 [9] | EC50 [10] | CC50 at 96 h [11] | CC50 [12]
38 µM: EC50 [4]
16 µM: EC50 [13]
17 µM: EC50 [14]

O=c1c(-c2ccccc2)nc2cc3cccnc3c(Cl)c2n1CC1CCCCC1
> 23 µM: EC50 [9]
> 15 µM: EC50 [1] | EC50 [3]
4 µM: EC50 [13]
15 µM: CC50 at 72 h [8]
> 20 µM: EC50 [2] | EC50 [4] | EC50 [5] | EC50 [7] | EC50 [10] | EC50 [14]
23 µM: CC50 at 96 h [11]
20 µM: CC50 [12]
50 µM: CC50 at 72 h [6]

N#CCn1c(=O)c(-c2ccccc2)nc2c(Cl)c3ncccc3cc21
> 90 µM: EC50 [2] | EC50 [4] | EC50 [5] | EC50 [7] | EC50 [10] | EC50 [14]
90 µM: CC50 [12]
> 100 µM: EC50 [1] | EC50 [3] | CC50 at 72 h [6] | CC50 at 72 h [8] | EC50 [9] | CC50 at 96 h [11] | EC50 [13]

CC(C)c1nc2c(Cl)c3ncccc3cc2[nH]c1=O
> 100 µM: EC50 [1] | EC50 [2] | EC50 [3] | EC50 [4] | EC50 [5] | CC50 at 72 h [6] | EC50 [7] | CC50 at 72 h [8] | EC50 [9] | EC50 [10] | CC50 at 96 h [11] | CC50 [12] | EC50 [13] | EC50 [14]

Cn1c(=O)c(Cc2ccccc2)nc2c(Cl)c3ncccc3cc21
> 100 µM: EC50 [1] | EC50 [2] | EC50 [3] | EC50 [4] | EC50 [5] | CC50 at 72 h [6] | EC50 [7] | CC50 at 72 h [8] | EC50 [9] | EC50 [10] | CC50 at 96 h [11] | CC50 [12] | EC50 [14]
10 µM: EC50 [13]

CCOc1nc2cc3cccnc3c(Cl)c2nc1-c1ccccc1
> 50 µM: EC50 [2] | EC50 [4] | EC50 [5] | EC50 [7] | EC50 [10] | EC50 [14]
50 µM: CC50 [12]
> 100 µM: EC50 [1] | EC50 [3] | CC50 at 72 h [6] | CC50 at 72 h [8] | EC50 [9] | CC50 at 96 h [11]
73 µM: EC50 [13]

CC(C)c1nc2c(Cl)c3ncccc3cc2n(C)c1=O
> 100 µM: EC50 [1] | EC50 [2] | EC50 [3] | EC50 [4] | EC50 [5] | CC50 at 72 h [6] | EC50 [7] | CC50 at 72 h [8] | EC50 [9] | EC50 [10] | CC50 at 96 h [11] | CC50 [12] | EC50 [13] | EC50 [14]

O=c1c(-c2ccccc2)nc2cc3cccnc3c(Cl)c2n1C1CCCCC1
4 µM: EC50 [13]
> 70 µM: EC50 [2] | EC50 [4] | EC50 [5] | EC50 [7] | EC50 [10] | EC50 [14]
> 48 µM: EC50 [9]
48 µM: CC50 at 96 h [11]
70 µM: CC50 [12]
> 100 µM: EC50 [1] | EC50 [3] | CC50 at 72 h [6] | CC50 at 72 h [8]

c1ccc(-c2nc3cc4cccnc4cc3n2C2CCCCC2)cc1
29 µM: EC50 [13]
> 100 µM: EC50 [3] | CC50 at 72 h [6] | CC50 at 72 h [8]
> 35 µM: EC50 [2] | EC50 [4] | EC50 [5] | EC50 [7] | EC50 [10] | EC50 [14]
35 µM: CC50 [12]
67 µM: EC50 [1]
50 µM: CC50 at 96 h [11]
> 50 µM: EC50 [9]
